In data set [1] the test system is Dengue virus. Put plainly: Inhibition of Dengue virus NS2B-NS3 serine protease expressed in Escherichia coli BL 21 (DE3) at 50 uM preincubated for 15 mins before substrate addition measured after 15 mins by fluorimetric analysis. In outline:
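Recombinant NS2B hydrophilic cofactor linked through a glycine linker to NS3pro, His-purified on Ni2+ resin. Enzyme preincubated 15 min with inhibitor at 50 μM. Internally quenched substrate added to 50 μM final. Fluorescence read at ex 320/em 405 nm for 15 min, with initial slope per second as activity. Triplicate runs averaged.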

The target of data set [2] is Prothrombin (Homo sapiens) (UniProt P00734). In words: Inhibition of thrombin at 25 uM preincubated for 15 mins before Boc-Val-Pro-Arg-AMC substrate addition measured after 10 mins by microtiter fluorescence plate reader analysis.
For data set [3], the target named is Genome polyprotein (West Nile virus) (UniProt P06935). In words: Inhibition of West Nile virus NS2B-NS3 serine protease at 50 uM preincubated for 15 mins before substrate addition measured after 15 mins by fluorimetric analysis. The method, boiled down:
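WNV NS2B-NS3 protease at 150 nM final, preincubated 15 min with inhibitor at 50 μM. Abz-GLKRGG-3-(NO2)Y internally quenched substrate added to 50 μM final. Continuous fluorescence read for 15 min, with initial slope per second as activity.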

Data set [4] has as its system dengue virus type 2. In words: Antiviral activity against Dengue virus 2 infected in human Huh-7 cells assessed as inhibition of viral replication at 1 to 25 uM treated 4 hrs after infection measured after 24 hrs by reporter gene assay. Format: functional, organism-based. Background: Reporter assays use an easily measured gene product as a stand-in for the process of interest.

Data set [5] relates to dengue virus type 2. Put plainly: Antiviral activity against Dengue virus 2 infected in human Huh-7 cells assessed as reduction of viral titers at non-cytotoxic concentration after 24 hrs by reporter gene assay relative to control. It is filed as functional. The method, boiled down: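 Huh-7 cells were infected with wild-type DenV-2 at an MOI of 1 TCID50 per cell. Compounds were added to the supernatants 4 h post-infection, with 1% final DMSO as the diluent control. Infectious titers were determined 24 h post-infection by limiting-dilution assay, with three independent experiments. Cytotoxicity was measured in Huh-7-Fluc cells after 48 h at 37 °C by luciferase read-out and visual inspection.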

The test system of data set [6] is Huh-7. In words: Cytotoxicity against human HuH7 cells assessed as reduction of cell viability at up to 100 uM after 48 hrs by luciferase assay. Format: cell-based. The note with it: huh-7, 48 h. In outline:
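Huh-7-Fluc cells exposed to compounds up to 100 μM for 48 h at 37 °C, 5% CO2. Cells then lysed and luciferase activity read as a surrogate of viability, alongside visual inspection of cells.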

Active and inactive are the calls of the source. The rule behind the calls is not given here.

Chain of Genome polyprotein (West Nile virus) (P06935 whole entry): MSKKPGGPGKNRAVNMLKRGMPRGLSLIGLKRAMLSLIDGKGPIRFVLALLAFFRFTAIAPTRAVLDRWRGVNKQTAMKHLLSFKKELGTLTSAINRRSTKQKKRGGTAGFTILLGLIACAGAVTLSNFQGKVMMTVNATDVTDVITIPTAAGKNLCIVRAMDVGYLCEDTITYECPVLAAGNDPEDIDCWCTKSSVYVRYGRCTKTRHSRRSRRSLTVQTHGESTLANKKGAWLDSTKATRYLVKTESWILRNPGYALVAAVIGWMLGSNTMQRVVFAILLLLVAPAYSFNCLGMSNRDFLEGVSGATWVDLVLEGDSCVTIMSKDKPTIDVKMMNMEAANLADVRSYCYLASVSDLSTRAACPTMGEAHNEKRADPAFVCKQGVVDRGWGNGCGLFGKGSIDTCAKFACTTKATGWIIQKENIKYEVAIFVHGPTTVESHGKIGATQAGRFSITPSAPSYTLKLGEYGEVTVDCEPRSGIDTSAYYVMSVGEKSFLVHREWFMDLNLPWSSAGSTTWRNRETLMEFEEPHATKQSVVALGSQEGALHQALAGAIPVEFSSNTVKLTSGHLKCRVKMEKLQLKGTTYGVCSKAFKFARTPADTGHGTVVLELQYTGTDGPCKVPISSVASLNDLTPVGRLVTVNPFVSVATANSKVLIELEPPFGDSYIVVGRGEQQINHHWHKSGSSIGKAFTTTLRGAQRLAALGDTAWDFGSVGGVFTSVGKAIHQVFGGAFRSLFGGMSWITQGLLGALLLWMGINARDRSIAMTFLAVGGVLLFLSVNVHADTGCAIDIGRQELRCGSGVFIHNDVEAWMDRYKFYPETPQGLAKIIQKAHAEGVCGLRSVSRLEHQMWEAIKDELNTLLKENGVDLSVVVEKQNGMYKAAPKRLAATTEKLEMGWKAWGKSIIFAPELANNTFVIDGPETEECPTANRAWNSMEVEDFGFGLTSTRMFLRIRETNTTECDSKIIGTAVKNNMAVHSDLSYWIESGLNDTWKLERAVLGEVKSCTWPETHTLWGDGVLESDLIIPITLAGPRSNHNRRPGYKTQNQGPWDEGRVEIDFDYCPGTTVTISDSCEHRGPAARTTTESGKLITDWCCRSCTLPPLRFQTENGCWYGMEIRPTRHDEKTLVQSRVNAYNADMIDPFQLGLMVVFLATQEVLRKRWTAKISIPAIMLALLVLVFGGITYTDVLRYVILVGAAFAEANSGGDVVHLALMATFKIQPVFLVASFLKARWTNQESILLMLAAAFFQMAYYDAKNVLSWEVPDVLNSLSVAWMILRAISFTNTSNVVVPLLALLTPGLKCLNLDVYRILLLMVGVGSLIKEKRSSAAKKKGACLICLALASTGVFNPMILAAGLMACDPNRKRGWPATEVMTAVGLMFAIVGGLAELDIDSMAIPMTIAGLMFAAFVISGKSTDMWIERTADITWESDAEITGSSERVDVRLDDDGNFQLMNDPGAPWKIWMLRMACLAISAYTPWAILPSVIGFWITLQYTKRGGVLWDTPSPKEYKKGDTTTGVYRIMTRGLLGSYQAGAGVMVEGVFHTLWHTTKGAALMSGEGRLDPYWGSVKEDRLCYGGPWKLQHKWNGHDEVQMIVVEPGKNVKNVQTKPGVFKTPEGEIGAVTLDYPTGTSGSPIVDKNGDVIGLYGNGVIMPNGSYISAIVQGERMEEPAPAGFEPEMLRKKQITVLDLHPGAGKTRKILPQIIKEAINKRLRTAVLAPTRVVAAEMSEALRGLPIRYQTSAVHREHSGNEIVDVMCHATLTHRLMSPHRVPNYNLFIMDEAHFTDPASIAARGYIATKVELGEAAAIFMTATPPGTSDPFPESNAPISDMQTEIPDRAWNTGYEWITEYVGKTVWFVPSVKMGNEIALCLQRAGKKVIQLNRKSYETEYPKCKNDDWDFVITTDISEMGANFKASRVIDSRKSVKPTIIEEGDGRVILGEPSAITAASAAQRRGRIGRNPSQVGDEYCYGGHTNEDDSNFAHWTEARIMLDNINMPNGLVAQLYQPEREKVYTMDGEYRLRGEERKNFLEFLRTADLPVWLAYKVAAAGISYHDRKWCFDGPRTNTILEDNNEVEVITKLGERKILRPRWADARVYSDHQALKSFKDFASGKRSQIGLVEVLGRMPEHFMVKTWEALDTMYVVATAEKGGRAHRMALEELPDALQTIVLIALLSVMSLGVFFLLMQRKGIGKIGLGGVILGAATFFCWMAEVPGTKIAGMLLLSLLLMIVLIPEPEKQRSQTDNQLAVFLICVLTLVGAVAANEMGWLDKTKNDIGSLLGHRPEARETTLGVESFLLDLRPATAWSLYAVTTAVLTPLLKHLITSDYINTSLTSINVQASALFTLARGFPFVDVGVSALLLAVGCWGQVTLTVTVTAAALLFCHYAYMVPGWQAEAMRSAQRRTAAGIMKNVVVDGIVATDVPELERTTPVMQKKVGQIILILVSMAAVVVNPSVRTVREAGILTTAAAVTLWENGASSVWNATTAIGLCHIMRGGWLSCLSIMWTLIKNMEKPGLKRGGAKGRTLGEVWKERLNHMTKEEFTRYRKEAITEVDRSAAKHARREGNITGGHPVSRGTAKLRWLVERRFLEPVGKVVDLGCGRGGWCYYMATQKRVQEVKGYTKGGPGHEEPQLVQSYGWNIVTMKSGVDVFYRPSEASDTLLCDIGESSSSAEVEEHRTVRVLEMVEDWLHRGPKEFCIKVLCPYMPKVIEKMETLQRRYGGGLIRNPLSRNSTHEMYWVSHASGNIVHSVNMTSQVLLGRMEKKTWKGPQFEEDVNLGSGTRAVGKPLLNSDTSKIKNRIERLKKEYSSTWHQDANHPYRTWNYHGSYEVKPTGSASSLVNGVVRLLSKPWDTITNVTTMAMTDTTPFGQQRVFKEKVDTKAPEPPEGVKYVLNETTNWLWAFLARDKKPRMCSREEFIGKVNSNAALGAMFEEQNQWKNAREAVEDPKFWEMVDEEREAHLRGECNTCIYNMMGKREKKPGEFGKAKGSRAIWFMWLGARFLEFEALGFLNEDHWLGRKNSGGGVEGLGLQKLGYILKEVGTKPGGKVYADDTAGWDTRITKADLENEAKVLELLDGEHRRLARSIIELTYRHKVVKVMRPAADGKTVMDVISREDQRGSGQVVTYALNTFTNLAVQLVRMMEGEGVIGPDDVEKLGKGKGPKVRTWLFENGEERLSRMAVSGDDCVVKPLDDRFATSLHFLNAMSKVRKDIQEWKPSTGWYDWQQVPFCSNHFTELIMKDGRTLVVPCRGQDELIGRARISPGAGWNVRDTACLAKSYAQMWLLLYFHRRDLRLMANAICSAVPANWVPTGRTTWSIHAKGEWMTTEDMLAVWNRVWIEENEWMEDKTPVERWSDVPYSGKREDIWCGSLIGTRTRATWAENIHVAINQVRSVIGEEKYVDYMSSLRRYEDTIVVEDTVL

Usually inhibition stands for how much of the control response was suppressed. Higher therefore signals a strong effect. `O=C(/C=C/c1ccccc1)C(=O)NCC1CCCO1` (stereo unspecified) registered an inhibition in data set [1] of 28.9%.

The molecule `CC(C)(C)NC(=O)C(O)/C=C/c1ccccc1` (stereo unspecified) showed an inhibition in data set [1] of 8.2%.

In the case of `O=C(/C=C/c1ccccc1)C(=O)NCc1ccncc1`, in data set [1], the inhibition came to 29.9%.

In turn, `COc1cccc(/C=C/C(=O)C(=O)NC(C)(C)C)c1` yielded an inhibition in data set [1] of 17.8%.

The molecule `CC(C)(C)NC(=O)C(=O)/C=C/c1ccccn1` came in with an inhibition in data set [1] of 27.7%.

In data set [1], `CN(C)C(=O)C(=O)/C=C/c1ccccc1` came in with an inhibition of 29%.

With `COc1ccc(/C=C/C(=O)C(=O)NC(C)(C)C)cc1`, the inhibition was 14.2% in data set [2], 27.3% in data set [3] and 16.7% in data set [1].

Molecule `CC(C)(C)NC(=O)C(=O)/C=C/c1cccnc1` registered an inhibition in data set [1] of 23.3%.

Consider `CC(C)(C)NC(=O)C(=O)/C=C/c1ccc(Cl)cc1`, for which the values for the inhibition in data set [2], in data set [3] and in data set [1] were 6.7%, 6.3% and 15.9%, respectively.

Regarding `O=C(/C=C/c1ccccc1)C(=O)NC1CCCCC1`, the inhibition in data set [1] is 14.5%.

As to `CC(C)(C)NC(=O)C(=O)CCc1ccccc1`, the outcome in data set [4] was inactive. The inhibition in data set [1] came out at 0%.

Regarding `CC(C)c1ccc(/C=C/C(=O)C(=O)NC(C)(C)C)cc1`, the inhibition in data set [1] is 25.5%.

For `CN(C)c1ccc(/C=C/C(=O)C(=O)NC(C)(C)C)cc1`, the inhibition stood at 28.9% in data set [2], 33.9% in data set [3] and 13.8% in data set [1].

`CC(C)(C)NC(=O)C(=O)/C=C/c1cccs1` yielded an inhibition in data set [1] of 27.6%.

As for `CC(NC(=O)C(=O)/C=C/c1ccccc1)c1ccccc1` (stereo unspecified), the inhibition in data set [2] was 5.1%; in data set [3], 12.2%; in data set [1], 0%.

In data set [1], `CC(C)(C)NC(=O)C(=O)C1CC1c1ccccc1` (stereo unspecified) yielded an inhibition of 7.4%.

In the case of `CC(C)(C)NC(=O)C1(/C=C/c2ccccc2)CO1` (stereo unspecified), the figures for the inhibition in data set [2], in data set [3] and in data set [1] were 12.1%, 20.3% and 12.6%, respectively.

With `CC(C)(C)NC(=O)C(=O)/C=C/c1cccc([N+](=O)[O-])c1`, the inhibition in data set [1] was 9.6%.

For the molecule `CNC(=O)/C=C/c1ccccc1`, the inhibition in data set [1] came out at 15.2%.

In the case of `CC(C)(C)NC(=O)C(=O)/C=C/c1ccc(Br)cc1`, the inhibition in data set [1] turned out to be 15.1%.

Molecule `CC(C)NC(=O)C(=O)/C=C/c1ccccc1` yielded an inhibition in data set [1] of 23.8%.

`O=C(/C=C/c1ccccc1)C(=O)NCc1ccccn1` registered an inhibition in data set [1] of 29.4%.

In the case of `CC(C)(C)NC(=O)C(=O)C1CCCCC1`, in data set [1], the inhibition was 21.5%.

In the case of `C/C(=C\c1ccccc1)C(=O)C(=O)NC(C)(C)C`, the results for the inhibition in data set [2], in data set [3] and in data set [1] were 5.7%, 0% and 25.6%, respectively.

Regarding `COc1ccc(/C=C/C(=O)C(=O)NC(C)(C)C)c(OC)c1OC`, the inhibition in data set [1] was 27.8%.

Regarding `CC(C)(C)NC(=O)C(=O)/C=C/c1cccc(F)c1`, the inhibition in data set [1] came out at 16.8%.

Take `CC(C)(C)NC(=O)C(=O)/C=C/c1ccccc1`: the inhibition in data set [2] stood at 19.6%; in data set [3], 20%; in data set [1], 26.3%.

Take `CC(C)(C)NC(=O)C(=O)/C=C/c1ccccc1[N+](=O)[O-]`: in data set [1], the inhibition was 12.9%.

In data set [1], `CNC(=O)C(=O)/C=C/c1ccccc1` came in with an inhibition of 26.9%.

In turn, `COc1ccccc1/C=C/C(=O)C(=O)NC(C)(C)C` came in with an inhibition in data set [1] of 23.3%.

In turn, `CCCCCNC(=O)C(=O)/C=C/c1ccccc1` showed an inhibition in data set [1] of 25.9%.

As to `CC(C)(C)NC(=O)C(=O)/C=C/c1ccc(N)cc1`, the inhibition is 21.1% in data set [2], 39.5% in data set [3] and 40.6% in data set [1].

As for `CC(C)(C)NC(=O)C(=O)/C=C/c1ccc(F)cc1`, the inhibition in data set [1] worked out at 23.9%.

As to `CCC/C=C/C(=O)C(=O)NC(C)(C)C`, the inhibition in data set [1] was found to be 4.4%.

Take `O=C(/C=C/c1ccccc1)C(=O)NC1CC1`: the inhibition in data set [2] turned out to be 17.1%; in data set [3], 20%; in data set [1], 31.2%.

`CC(C)(C)NC(=O)C(=O)/C=C/c1ccncc1` registered an inhibition in data set [1] of 18.4%.

In turn, `CC(=O)Nc1ccc(/C=C/C(=O)C(=O)NC(C)(C)C)cc1` returned an inhibition in data set [1] of 32.9%.

In data set [1], `CC(C)(C)NC(=O)C(=O)/C=C/c1ccc2ccccc2c1` returned an inhibition of 8.9%.

Consider `COc1ccc(/C=C/C(=O)C(=O)NC(C)(C)C)cc1OC`, for which the inhibition came to 22.5% in data set [2], 31% in data set [3] and 36.1% in data set [1]. The outcome in data set [4] was Active.

`CC(=O)OCCNC(=O)C(=O)/C=C/c1ccccc1`: the figures for the inhibition in data set [2], in data set [3] and in data set [1] were 16.3%, 29.8% and 35.8%, respectively.

For the molecule `Cn1cc(/C=C/C(=O)C(=O)NC(C)(C)C)c2ccccc21`, in data set [1], the inhibition came out at 31.3%.

As for `CC(C)(C)NC(=O)C(=O)/C=C/c1ccc(O)cc1`, the inhibition was found to be 17.3% in data set [2], 31.4% in data set [3] and 37.6% in data set [1].

In turn, `O=C(/C=C/c1ccccc1)C(=O)NCc1ccccc1` gave an inhibition in data set [1] of 14.6%.

As for `O=C(/C=C/c1ccccc1)C(=O)N1CCOCC1`, the inhibition in data set [1] was determined as 30.8%.

Turning to `CC(=O)n1cc(/C=C/C(=O)C(=O)NC(C)(C)C)c2ccccc21`, the inhibition in data set [1] is 29.8%.

`O=C(/C=C/c1ccccc1)C(=O)NCCO`: the inhibition in data set [1] was found to be 26.1%.

As to `C/C(=C\C(=O)C(=O)NC(C)(C)C)c1ccccc1`, the inhibition in data set [1] came out at 19.6%.

As for `COC(=O)[C@H](CO)NC(=O)C(=O)/C=C/c1ccccc1`, the results for the inhibition in data set [2], in data set [3] and in data set [1] were 12.6%, 27.5% and 35.1%, respectively.

As for `CC(C)(C)NC(=O)C(=O)c1ccccc1`, the inhibition in data set [1] amounted to 6.9%.

`CC(C)(C)NC(=O)C(=O)/C=C/c1c[nH]c2ccccc12`: the inhibition came out at 16.9% in data set [2], 40.6% in data set [3] and 39.1% in data set [1]. In addition, the outcome in data set [4] was Active. For the same molecule, the “fold change (FC)” value in data set [5] is given as 1000. Moreover, in data set [6], the Activity entry was “Non-toxic”.

In data set [1], `CC(C)(C)NC(=O)C(=O)/C=C/c1ccc(C#N)cc1` registered an inhibition of 13.5%.

In data set [1], `CC(C)(C)NC(=O)C(=O)/C=C/c1ccc([N+](=O)[O-])cc1` returned an inhibition of 12.7%.

Take `CC(C)(C)NC(=O)C(=O)Cc1ccccc1`: the inhibition in data set [1] worked out at 20.4%.

The values above are taken from ChEMBL document CHEMBL1795316, “Synthesis and biological evaluation of α-ketoamides as inhibitors of the Dengue virus protease with antiviral activity in cell-culture” (Bioorg Med Chem, 2011).
